{"source": "ChEMBL document CHEMBL3734747", "about": "“Varioxiranols A-G and 19-O-Methyl-22-methoxypre-shamixanthone, PKS and Hybrid PKS-Derived Metabolites from a Sponge-Associated Emericella variecolor Fungus” (J Nat Prod, 2015)", "key": {"HepG2 [1]": {"tested_on": "HepG2", "test": "Decrease in acetyl-CoA carboxylase mRNA level in human HepG2 cells by RT-PCR analysis", "type": "functional, cell-based"}, "HepG2 [2]": {"tested_on": "HepG2", "test": "Decrease in fatty acid synthase mRNA level in human HepG2 cells by RT-PCR analysis", "type": "functional, cell-based"}, "HepG2 [3]": {"tested_on": "HepG2", "test": "Decrease in SREBP-1c mRNA level in human HepG2 cells by RT-PCR analysis", "type": "functional, cell-based"}, "HepG2 [4]": {"tested_on": "HepG2", "test": "Inhibition of oleic acid-induced total cholesterol level in human HepG2 cells at 10 uM", "type": "functional, cell-based", "in_short": "(§1)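 HepG2 cells at 70–80% confluence exposed to 100 μM oleic acid in DMEM for 12 h, then compound at 10 μM plus 100 μM oleic acid for 6 h. Statin positive control. Intracellular total cholesterol and triglyceride measured with commercial kits. n = 3, experiment repeated in triplicate, mean ± SEM.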"}, "HepG2 [5]": {"tested_on": "HepG2", "test": "Inhibition of oleic acid-induced triglyceride level in human HepG2 cells at 10 uM", "type": "functional, cell-based", "in_short": "as §1"}, "HepG2 [6]": {"tested_on": "HepG2", "test": "Inhibition of oleic acid-induced lipid accumulation in human HepG2 cells at 10 uM by oil red O staining analysis", "type": "functional, cell-based", "in_short": "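HepG2 cells in DMEM with 10% FBS and penicillin/streptomycin, grown to 70–80% confluence, preloaded with 100 μM oleic acid for 12 h, then given compound at 10 μM in DMEM/100 μM oleic acid for another 6 h. Statin positive control and DMEM/oleic acid blank. Oil Red O staining read by spectrophotometry at 358 nm. n = 8, experiment repeated in triplicate, mean ± SEM.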"}, "HepG2 [7]": {"tested_on": "HepG2", "test": "Cytotoxicity against human HepG2 cells upto 100 uM by MTT assay", "type": "cell-based"}}, "note": "Active and inactive are the calls of the source. The calls are words filed in the database; no cut-off is given here."}
{"smiles": "C=C(C)[C@H]1COc2c(C)cc(O)c(C(=O)c3c(O)ccc(CC=C(C)C)c3O)c2[C@@H]1O", "values": [{"measurement": "inhibition", "setting": "HepG2 [1]", "value": "Active"}, {"measurement": "inhibition", "setting": "HepG2 [2]", "value": "Active"}, {"measurement": "inhibition", "setting": "HepG2 [3]", "value": "Active"}, {"measurement": "inhibition", "setting": "HepG2 [4]", "value": "Active"}, {"measurement": "inhibition", "setting": "HepG2 [5]", "value": "Active"}, {"measurement": "inhibition", "setting": "HepG2 [6]", "value": "Active"}, {"measurement": "Activity", "setting": "HepG2 [7]", "value": "Non-toxic"}]}
{"smiles": "CCC[C@H](O)[C@H](O)/C=C/c1cccc(OC)c1CO", "values": [{"measurement": "inhibition", "setting": "HepG2 [4]", "value": "inactive"}, {"measurement": "inhibition", "setting": "HepG2 [5]", "value": "Active"}, {"measurement": "inhibition", "setting": "HepG2 [6]", "value": "Active"}, {"measurement": "Activity", "setting": "HepG2 [7]", "value": "Non-toxic"}]}
{"smiles": "C/C=C/[C@H](O)[C@H](O)/C=C/c1cccc(OC)c1CO", "values": [{"measurement": "inhibition", "setting": "HepG2 [5]", "value": "inactive"}, {"measurement": "inhibition", "setting": "HepG2 [6]", "value": "Active"}, {"measurement": "Activity", "setting": "HepG2 [7]", "value": "Non-toxic"}]}
